Folding enthalpy and Tm data for 76 sequences are collected here from the array DNA melting data of Ke et al. (doi:10.1101/2024.01.08.574731).

The nature of series [1]: folding enthalpy; higher = less favourable; fluorescence melt of hairpins on a sequencing array, two-state fit. To be noted: sodium 0.088 M. The essentials: (§1)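 Bootstrapped two-state fits yielded melting temperature and folding enthalpy for library hairpins. Cy3 fluorescence, with annealed Cy3 and quencher oligos, was imaged on a sequenced MiSeq flow cell in 50 mM Na-HEPES pH 8.0, 25 mM NaCl in 2.5 °C steps up to 60 °C, and normalised to pre-quench Cy3 and to control constructs. Four replicates were combined by inverse variance, and fitted temperatures were raised by 9.35 °C to match UV melts.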

Series [2] in a line: melting temperature; fluorescence melt of hairpins on a sequencing array, two-state fit, raised by 9.35 °C to match UV melts. The following applies: sodium 0.088 M. In outline: as §1

On to GATCCTCATTAGGATC ((((((....)))))), for which the folding enthalpy in series [1] was -33.8 kcal/mol. In series [2], the Tm was 51.1 °C.
For GATCCTCCAGAGGATC ((((((....)))))) the same measures were -35.5 kcal/mol and 55.5 °C.
As for GATCCTCGTCAGGATC ((((((....)))))), the folding enthalpy in series [1] was -25.1 kcal/mol. Moreover, in series [2], the Tm worked out at 50.8 °C.
Regarding GATCCTCTCAAGGATC ((((((....)))))), the folding enthalpy in series [1] is -39.9 kcal/mol. Besides, in series [2], the Tm came out at 53.2 °C.
Taken in the same sequence, the figures for GATCCTCTCAGGATC ((((((...)))))) were -36.4 kcal/mol and 55 °C.
For GATCCTCTGAGGATC ((((((...)))))) the same measures were -33 kcal/mol and 51.9 °C.
Taken in the same sequence, the figures for GATCCTCTGCAGGATC ((((((....)))))) were -37 kcal/mol and 50.7 °C.
For GATCCTCTTCAGGATC ((((((....)))))), in series [1], the folding enthalpy was -38.2 kcal/mol. Moreover, the Tm in series [2] is 51.3 °C.
For GATCCTGAACAGGATC ((((((....)))))) the same measures were -38.4 kcal/mol and 59.9 °C.
For GATCCTGACCAGGATC ((((((....)))))) the same measures were -45.1 kcal/mol and 56.5 °C.
Taken in the same sequence, the figures for GATCCTGATAAGGATC ((((((....)))))) were -37 kcal/mol and 64.4 °C.
As to GATCCTGCAAGGATC ((((((...)))))), the folding enthalpy in series [1] is -39.6 kcal/mol. For the same sequence, the Tm in series [2] was 68.5 °C.
For GATCCTGCACAGGATC ((((((....)))))) the same measures were -47.2 kcal/mol and 58.9 °C.
Take GATCCTGCATAGGATC ((((((....)))))): in series [1], the folding enthalpy was -43.4 kcal/mol. In series [2], the Tm amounted to 60.9 °C.
Regarding GATCCTGCCCAGGATC ((((((....)))))), the folding enthalpy in series [1] is -49.4 kcal/mol. Besides, the Tm in series [2] turned out to be 57 °C.
Taken in the same sequence, the figures for GATCCTGCCGAGGATC ((((((....)))))) were -32.1 kcal/mol and 53 °C.
GATCCTGCCTAGGATC ((((((....)))))): the folding enthalpy in series [1] was -43.7 kcal/mol. The Tm in series [2] was found to be 54.7 °C.
Taken in the same sequence, the figures for GATCCTGCGCAGGATC ((((((....)))))) were -53 kcal/mol and 59.3 °C.
For GATCCTGCTCAGGATC ((((((....)))))) the same measures were -48.1 kcal/mol and 55.2 °C.
For GATCCTGGAAACGGGATC (((((.(....).))))) the same measures were -42.8 kcal/mol and 50.9 °C.
In the case of GATCCTGGATAGGATC ((((((....)))))), in series [1], the folding enthalpy was -39 kcal/mol. The Tm in series [2] came to 57.5 °C.
Take GATCCTGGGGAGGATC ((((((....)))))): in series [1], the folding enthalpy was -36.8 kcal/mol. The Tm in series [2] turned out to be 51 °C.
Taken in the same sequence, the figures for GATCCTGTAAAGGATC ((((((....)))))) were -39.6 kcal/mol and 60.5 °C.
Turning to GATCCTGTCAAGGATC ((((((....)))))), the folding enthalpy in series [1] was -42.7 kcal/mol. In addition, the Tm in series [2] turned out to be 64.9 °C.
Taken in the same sequence, the figures for GATCCTGTGCAGGATC ((((((....)))))) were -43.2 kcal/mol and 55 °C.
As for GATCCTGTGGAGGATC ((((((....)))))), the folding enthalpy in series [1] was -31.8 kcal/mol. The Tm in series [2] worked out at 51.8 °C.
Taken in the same sequence, the figures for GATCCTTAAAGGATC ((((((...)))))) were -33.7 kcal/mol and 51.7 °C.
For GATCCTTACAAGGATC ((((((....)))))) the same measures were -38.1 kcal/mol and 54.2 °C.
For GATCCTTAGGAGGATC ((((((....)))))) the same measures were -39.2 kcal/mol and 51 °C.
For the sequence GATCCTTATCAGGATC ((((((....)))))), the folding enthalpy in series [1] was -33.2 kcal/mol. Moreover, the Tm in series [2] worked out at 51 °C.
Consider GATCCTTCCCAGGATC ((((((....)))))), for which, in series [1], the folding enthalpy was -36.9 kcal/mol. The Tm in series [2] was determined as 52 °C.
Taken in the same sequence, the figures for GATCCTTCGGAGGATC ((((((....)))))) were -38.2 kcal/mol and 52.3 °C.
In the case of GATCCTTGCAAGGATC ((((((....)))))), the folding enthalpy in series [1] was -41 kcal/mol. Further, the Tm in series [2] stood at 55.4 °C.
For GATCCTTGCTAGGATC ((((((....)))))), the folding enthalpy in series [1] is -35.7 kcal/mol. Moreover, the Tm in series [2] worked out at 53.7 °C.
For GATCCTTGGAAGGATC ((((((....)))))) the same measures were -32.1 kcal/mol and 52.2 °C.
Consider GATCCTTGTAAGGATC ((((((....)))))), for which the folding enthalpy in series [1] is -42.3 kcal/mol. For the same sequence, the Tm in series [2] amounted to 55.6 °C.
For GATCCTTTCCAGGATC ((((((....)))))) the same measures were -46.1 kcal/mol and 51.7 °C.
Taken in the same sequence, the figures for GATCCTTTCGAGGATC ((((((....)))))) were -38.7 kcal/mol and 53.8 °C.
Take GATCCTTTGCAGGATC ((((((....)))))): the folding enthalpy in series [1] is -30.6 kcal/mol. In addition, in series [2], the Tm was 52 °C.
GATCGAAAACTCGATC ((((((....)))))): the folding enthalpy in series [1] was -30.3 kcal/mol. Besides, in series [2], the Tm came out at 47.2 °C.
As for GATCGAAAATTCGATC ((((((....)))))), the folding enthalpy in series [1] is -33.9 kcal/mol. The Tm in series [2] was 50 °C.
For GATCGAAACTCGATC ((((((...)))))) the same measures were -30.4 kcal/mol and 50.2 °C.
Taken in the same sequence, the figures for GATCGAAACTTCGATC ((((((....)))))) were -33.9 kcal/mol and 53.5 °C.
Turning to GATCGAAATTTCGATC ((((((....)))))), the folding enthalpy in series [1] is -41.2 kcal/mol. In addition, in series [2], the Tm stood at 53.7 °C.
For GATCGAACCATCGATC ((((((....)))))) the same measures were -41.6 kcal/mol and 50.4 °C.
As to GATCGAACCGTCGATC ((((((....)))))), the folding enthalpy in series [1] is -37 kcal/mol. Also, the Tm in series [2] worked out at 49.5 °C.
For GATCGAACTATCGATC ((((((....)))))) the same measures were -43.8 kcal/mol and 50.3 °C.
Regarding GATCGAACTCTCGATC ((((((....)))))), the folding enthalpy in series [1] was -35.6 kcal/mol. In addition, in series [2], the Tm was found to be 49.7 °C.
Consider GATCGAAGCATCGATC ((((((....)))))), for which the folding enthalpy in series [1] is -35.8 kcal/mol. Besides, in series [2], the Tm was determined as 51.2 °C.
For GATCGAATAGTCGATC ((((((....)))))), the folding enthalpy in series [1] was -34.8 kcal/mol. In addition, the Tm in series [2] was 48.8 °C.
Taken in the same sequence, the figures for GATCGAATCCTCGATC ((((((....)))))) were -41.1 kcal/mol and 50.6 °C.
For GATCGAATCTCGATC ((((((...)))))) the same measures were -38.2 kcal/mol and 51 °C.
Taken in the same sequence, the figures for GATCGACAACTCGATC ((((((....)))))) were -33.8 kcal/mol and 48.5 °C.
On to GATCGACAATTCGATC ((((((....)))))), for which the folding enthalpy in series [1] is -42.5 kcal/mol. Also, in series [2], the Tm turned out to be 49.2 °C.
For GATCGACACATCGATC ((((((....)))))) the same measures were -38.5 kcal/mol and 52.4 °C.
Taken in the same sequence, the figures for GATCGACACCTCGATC ((((((....)))))) were -44.7 kcal/mol and 52.5 °C.
Taken in the same sequence, the figures for GATCGACAGTCGATC ((((((...)))))) were -40.4 kcal/mol and 49.8 °C.
GATCGACAGTTCGATC ((((((....)))))): the folding enthalpy in series [1] was -44.4 kcal/mol. In addition, the Tm in series [2] was found to be 49.2 °C.
For GATCGACCATCGATC ((((((...)))))), the folding enthalpy in series [1] is -32.2 kcal/mol. Further, in series [2], the Tm was found to be 49.6 °C.
For GATCGACCATTCGATC ((((((....)))))), the folding enthalpy in series [1] was -39.6 kcal/mol. The Tm in series [2] amounted to 50.1 °C.
In the case of GATCGACCCTCGATC ((((((...)))))), the folding enthalpy in series [1] is -39.1 kcal/mol. In addition, the Tm in series [2] came out at 51.7 °C.
GATCGACCCTTCGATC ((((((....)))))): the folding enthalpy in series [1] was -45.1 kcal/mol. Further, the Tm in series [2] was 53.4 °C.
Taken in the same sequence, the figures for GATCGACGAAAGTCATC (((.(((....)))))) were -12.7 kcal/mol and 33.1 °C.
For GATCGACGACTCGATC ((((((....)))))), the folding enthalpy in series [1] was -36.3 kcal/mol. Besides, the Tm in series [2] turned out to be 48.7 °C.
GATCGACGCGTCGATC ((((((....)))))): the folding enthalpy in series [1] is -52.3 kcal/mol. Moreover, the Tm in series [2] stood at 68.2 °C.
Take GATCGACGCTTCGATC ((((((....)))))): the folding enthalpy in series [1] was -40.6 kcal/mol. The Tm in series [2] was 53.3 °C.
Taken in the same sequence, the figures for GATCGACGGATCGATC ((((((....)))))) were -29 kcal/mol and 51.1 °C.
For GATCGACGGTCGATC ((((((...)))))) the same measures were -43.7 kcal/mol and 51.2 °C.
For GATCGACGTATCGATC ((((((....)))))) the same measures were -56.4 kcal/mol and 51.2 °C.
As to GATCGACTAGTCGATC ((((((....)))))), the folding enthalpy in series [1] is -45.6 kcal/mol. In series [2], the Tm came out at 63.7 °C.
As to GATCGACTATTCGATC ((((((....)))))), in series [1], the folding enthalpy is -38.4 kcal/mol. Besides, the Tm in series [2] is 50.5 °C.
Taken in the same sequence, the figures for GATCGACTTATCGATC ((((((....)))))) were -44.6 kcal/mol and 51 °C.
On to GATCGACTTGTCGATC ((((((....)))))), for which the folding enthalpy in series [1] is -43.2 kcal/mol. Moreover, the Tm in series [2] was found to be 68.3 °C.
Taken in the same sequence, the figures for GATCGAGACATCGATC ((((((....)))))) were -38.9 kcal/mol and 58.8 °C.
Taken in the same sequence, the figures for GATCGAGACCTCGATC ((((((....)))))) were -44.3 kcal/mol and 56.7 °C.
Turning to GATCGAGACGTCGATC ((((((....)))))), the folding enthalpy in series [1] was -37.3 kcal/mol. For the same sequence, the Tm in series [2] turned out to be 57.2 °C.
